Test results from ChEMBL document CHEMBL1124725, “Inhibition of steroid 5 alpha-reductase by unsaturated 3-carboxysteroids” (J Med Chem, 1990).

Assays:
[1] = molecular target: T1, Steroid 5-alpha-reductase (Rattus norvegicus, UniProt P24008+P31214); experiment: In vitro inhibition of Steroid 5-alpha-reductase in rat ventral prostates.; type: tissue-based, Prostate gland
T1 sequence (P24008 whole entry): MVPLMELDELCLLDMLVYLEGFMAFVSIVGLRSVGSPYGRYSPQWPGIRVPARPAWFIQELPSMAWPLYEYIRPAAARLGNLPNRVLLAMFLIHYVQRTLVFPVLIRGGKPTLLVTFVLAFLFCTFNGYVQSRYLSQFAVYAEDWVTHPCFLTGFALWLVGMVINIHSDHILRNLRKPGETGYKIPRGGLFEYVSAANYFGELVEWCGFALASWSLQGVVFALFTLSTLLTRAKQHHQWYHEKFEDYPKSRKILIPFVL
T1 sequence (P31214 whole entry): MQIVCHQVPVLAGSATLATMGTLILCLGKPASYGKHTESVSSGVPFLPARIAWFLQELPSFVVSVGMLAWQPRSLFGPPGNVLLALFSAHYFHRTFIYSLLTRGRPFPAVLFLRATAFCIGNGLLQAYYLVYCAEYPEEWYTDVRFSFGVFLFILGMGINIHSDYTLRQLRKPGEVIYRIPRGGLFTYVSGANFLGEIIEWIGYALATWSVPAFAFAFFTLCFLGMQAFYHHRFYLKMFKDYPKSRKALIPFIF
Method in brief: (§1)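 Rat ventral prostate microsomes were incubated with [14C]T (1.2 μM) and test compound (0–10 μM), both dried from ethanol. Buffer was 20 mM sodium phosphate, pH 6.6, with 400 μM NADPH, at 37 °C for 20–30 min, keeping T consumption ≤20%. After ethyl acetate quench, DHT plus […] formation was measured. Apparent Ki came from Dixon analysis, or IC50 for hyperbolic inhibition; ranges reflect different enzyme preparations.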

[2] = molecular target: T2, 3-oxo-5-alpha-steroid 4-dehydrogenase 2 (Homo sapiens, UniProt P31213); experiment: In vitro inhibition of Steroid 5-alpha-reductase in human prostatic tissue.; settings: read-out: Ki app
T2 sequence (P31213 whole entry): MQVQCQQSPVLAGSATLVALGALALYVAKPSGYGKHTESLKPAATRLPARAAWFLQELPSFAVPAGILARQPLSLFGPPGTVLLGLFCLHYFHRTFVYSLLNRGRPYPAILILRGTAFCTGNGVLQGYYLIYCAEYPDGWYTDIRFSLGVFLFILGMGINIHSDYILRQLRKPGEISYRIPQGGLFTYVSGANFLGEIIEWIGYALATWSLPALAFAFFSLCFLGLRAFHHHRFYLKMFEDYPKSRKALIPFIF
Method in brief: (§2)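 Microsomes from surgically derived benign hyperplastic human prostate. Incubation was in 50 mM sodium citrate, pH 5.0, with 400 μM NADPH at 37 °C for 20–30 min, with ≤20% of T consumed. The reaction was quenched with ethyl acetate, and the read-out was total 5α-reduced products (DHT + ADIOL). Ki,app came from Dixon plots, or IC50 if nonlinear; ranges span microsome preparations.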

[3] = molecular target: T2, 3-oxo-5-alpha-steroid 4-dehydrogenase 2; experiment: In vitro inhibitory activity against Steroid 5-alpha-reductase was determined in human prostatic tissue expressed as apparent inhibition constant; Range is 7-12; settings: read-out: Ki app
Method in brief: as §2, with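 “prostate. [14C]T (1.2 μM) and inhibitor (0–10 μM) were dried down from ethanol.” for “prostate.”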

[4] = molecular target: T2, 3-oxo-5-alpha-steroid 4-dehydrogenase 2; experiment: In vitro inhibitory activity against Steroid 5-alpha-reductase was determined in human prostatic tissue expressed as apparent inhibition constant; Range is 700-900
[5] = molecular target: T1, Steroid 5-alpha-reductase; experiment: In vitro inhibitory activity against Steroid 5-alpha-reductase was determined in rat ventral prostates expressed as apparent inhibition constant; Range is 20-30; type: tissue-based, Prostate gland; method in brief: as §1
[6] = molecular target: T2, 3-oxo-5-alpha-steroid 4-dehydrogenase 2; experiment: In vitro inhibitory activity against Steroid 5-alpha-reductase was determined in human prostatic tissue expressed as apparent inhibition constant; Range is 7-18; settings: read-out: Ki app
[7] = molecular target: T1, Steroid 5-alpha-reductase; experiment: In vitro inhibitory activity against Steroid 5-alpha-reductase was determined in rat ventral prostates expressed as apparent inhibition constant; Range is 35-50; type: tissue-based, Prostate gland; method in brief: as §1
[8] = molecular target: T1, Steroid 5-alpha-reductase; experiment: In vitro inhibitory activity against 5-alpha reductase was determined in rat ventral prostates expressed as apparent inhibition constant; type: tissue-based, Prostate gland; method in brief: as §1
[9] = molecular target: T2, 3-oxo-5-alpha-steroid 4-dehydrogenase 2; experiment: In vitro inhibitory activity against 5-alpha reductase was determined in human prostatic tissue expressed as apparent inhibition constant; settings: read-out: Ki app
Method in brief: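 Microsomes from surgically obtained benign hyperplastic human prostate; 50 mM sodium citrate, pH 5.0, 37 °C, 20–30 min. Substrate [14C]testosterone 1.2 μM, NADPH 400 μM final, inhibitor 0–10 μM. Read-out is conversion to total 5α-reduced metabolites (DHT plus 5α-androstanediol), keeping T consumption ≤20%. Ki,app from Dixon analysis for linear inhibitors; ranges given across microsome preparations.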

Structure (SMILES) | Ki app [1] [nM] | Ki [2] [nM] | other results
CC(C)N(C(=O)[C@H]1CCC2C3CC=C4C=C(C(=O)O)CC[C@]4(C)C3C=C[C@@]21C)C(C)C (stereo partly drawn) | 47 | 7 | 
CC(C)N(C(=O)[C@H]1CCC2C3CCC4=CC(C(=O)O)=CC[C@]4(C)C3CC[C@@]21C)C(C)C (stereo partly drawn) | 120 | 52 | 
CC(CO)[C@@H]1CCC2C3CCC4C=C(C(=O)O)CC[C@]4(C)C3CC[C@@]21C (stereo partly drawn) | 155 | 5000 | 
CC(C)N(C(=O)[C@H]1CCC2C3C=CC4=CC(C(=O)O)=CC[C@]4(C)C3CC[C@@]21C)C(C)C (stereo partly drawn) | 300 |  | Ki [3]: 7 nM
CC(C)N(C(=O)[C@H]1CCC2C3CC=C4C=C(C(=O)O)C=C[C@]4(C)C3CC[C@@]21C)C(C)C (stereo partly drawn) | 600 | 60 | 
CC(C)(C)NC(=O)[C@H]1CC[C@H]2[C@@H]3CC=C4C=C(C(=O)O)CC[C@]4(C)[C@H]3CC[C@]12C [EPRISTERIDE] |  |  | Ki app [5]: 20 nM
CC(C)N(C(=O)[C@H]1CC[C@H]2[C@@H]3CC[C@H]4CC(C(=O)O)CC[C@]4(C)[C@H]3CC[C@]12C)C(C)C (stereo partly drawn) | 340 | 2200 | 
CC(C)N(C(=O)[C@H]1CCC2C3CC[C@H]4C=C(C(=O)O)C=C[C@]4(C)C3CC[C@@]21C)C(C)C (stereo partly drawn) | 65 | 62 | 
CC(C)(C)NC(=O)[C@H]1CC[C@H]2[C@@H]3CC[C@H]4C=C(C(=O)O)CC[C@]4(C)[C@H]3CC[C@]12C | 11 | 110 | 
CC(C)N(C(=O)[C@H]1CCC2C3CC=C4C=C(C(=O)O)CC[C@]4(C)C3CC[C@@]21C)C(C)C (stereo partly drawn) |  |  | Ki [6]: 7 nM; Ki app [7]: 35 nM
C[C@]12CCC(C(=O)O)=CC1=CCC1C2CC[C@@]2(C)C1CC[C@@H]2C#N (stereo partly drawn) | 140 | 790 | 
CC(C)N(C(=O)[C@H]1CCC2C3CC[C@H]4CC(C(=O)O)=CC[C@]4(C)C3CC[C@@]21C)C(C)C (stereo partly drawn) | 110 | 85 | 
CC(C)N(C(=O)[C@H]1CCC2C3CC=C4C=C(C(=O)O)CC[C@@H]4C3CC[C@@]21C)C(C)C (stereo partly drawn) | 140 |  | 
CC(C)N(C(=O)[C@H]1CCC2C3CC[C@H]4C=C(C(=O)O)CC[C@]4(C)C3CC[C@@]21C)C(C)C (stereo partly drawn) |  |  | Ki app [8]: 70 nM; Ki [9]: 30 nM

More lines, main results first:

Ki app [1] [nM] | Ki [2] [nM] | Structure (SMILES) | other results
70 | 35 | CC1=C(C(=O)O)CC[C@@]2(C)C1=CCC1C2CC[C@@]2(C)C1CC[C@@H]2C(=O)N(C(C)C)C(C)C (stereo partly drawn) | 
2000 | 200 | CC(C)N(C(=O)[C@H]1CCC2C3CCC4=C[C@@H](C(=O)O)CC[C@]4(C)C3CC[C@@]21C)C(C)C (stereo partly drawn) | 
290 |  | CC(C)N(C(=O)[C@H]1CCC2C3CCC4=C(CCC(C(=O)O)=C4)C3CC[C@@]21C)C(C)C (stereo partly drawn) | 
33 | 32 | CC(C)N(C(=O)[C@H]1CCC2C3CC(F)=C4C=C(C(=O)O)CC[C@]4(C)C3CC[C@@]21C)C(C)C (stereo partly drawn) | 
> 10000 | 220 | CC(C)N(C(=O)[C@H]1CCC2C3CCC4=C[C@](O)(C(=O)O)CC[C@]4(C)C3CC[C@@]21C)C(C)C (stereo partly drawn) | 
1000 |  | CC(C)N(C(=O)[C@H]1CCC2C3CC(C(F)(F)F)=C4C=C(C(=O)O)CC[C@]4(C)C3CC[C@@]21C)C(C)C (stereo partly drawn) | IC50 [4]: 700 nM
> 10000 | 320 | CC(C)N(C(=O)[C@H]1CCC2C3CCC4=C[C@@](O)(C(=O)O)CC[C@]4(C)C3CC[C@@]21C)C(C)C (stereo partly drawn) | 
35 |  | CC(C)N(C(=O)[C@H]1CC[C@H]2[C@@H]3CC[C@H]4C(F)=C(C(=O)O)CC[C@]4(C)[C@H]3CC[C@]12C)C(C)C | 
> 10000 | 570 | CC(C)N(C(=O)[C@H]1CCC2C3CCC4=C[C@H](C(=O)O)CC[C@]4(C)C3CC[C@@]21C)C(C)C (stereo partly drawn) | 
200 |  | CC1=C2C=C(C(=O)O)CC[C@]2(C)C2CC[C@@]3(C)C(CC[C@@H]3C(=O)N(C(C)C)C(C)C)C2C1 (stereo partly drawn) | 
